Data reported in ChEMBL document CHEMBL5303300, “EUbOPEN Chemogenomics Library - Multiplex” (2023).
Where “and” joins values, the source holds several entries; their conditions need not be identical. Identical values can stand only once.

System: HEK-293T
Test: Multiplex assay against HEK293T
Format: toxicity, cell-based
Conditions: human, number of replicates 2
Outline: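 Phenotypes for tubulin, mitochondrial mass and membrane permeability are expressed as per cents of healthy-nucleus cells. Cells were stained live at seeding with Hoechst33342, BioTracker Green Microtubule Cytoskeleton Dye, MitoTracker Red and Annexin V Alexa Fluor 680, then imaged after compound addition on a CQ1 microscope at 37°C and 5% CO2. Machine-learning gating in CellPathfinder separated Hoechst high-intensity objects from normal cells, divided normal cells by nuclear state (healthy, pyknosed, fragmented) and divided pyknosed cells into mitotic or apoptotic.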

[1] = 12 h, 1 µM, compound concentration 1 uM
[2] = 12 h, 10 µM, compound concentration 10 uM
[3] = 24 h, 1 µM, compound concentration 1 uM
[4] = 24 h, 10 µM, compound concentration 10 uM
[5] = 48 h, 1 µM, compound concentration 1 uM
[6] = 48 h, 10 µM, compound concentration 10 uM

With COc1ccc2cc(S(=O)(=O)N[C@H](CC(=O)N[C@H](Cc3ccc(CN4[C@H](C)CCC[C@@H]4C)cc3)C(=O)N(C)C(C)C)c3ccc4c(c3)OCO4)ccc2c1.Cl the “Population Apoptotic (%)” value [1] was 40% and 62%, the “Population Fragmented Nuclei (%)” value [1] was 2% and 1% and the “Population Healthy Nuclei (%)” value [1] was 85% and 84%. The “Population Hoechst High Intensity Objects (%)” value [1] was 5% and 6%, the “Population Membrane Permeable-Phenotype (%)” value [1] was 5% and the “Population Mitochondria Different-Phenotype (%)” value [1] was 29% and 26%. The “Population Mitotic Cells (%)” value [1] was 59% and 37%, the “Population Normal (%)” value [1] was 94% and 93% and the “Population Pyknosed Nuclei (%)” value [1] was 11% and 13%. For the same molecule, the “Population Tubulin-Different-Phenotype (%)” value [1] was 86% and 85%, the “Total Cell Count” value [1] was 531 and 472 and the “Population Apoptotic (%)” value [2] was 76% and 70%. For the same molecule, the “Population Fragmented Nuclei (%)” value [2] was 1% and 3%, the “Population Healthy Nuclei (%)” value [2] was 82% and 83% and the “Population Hoechst High Intensity Objects (%)” value [2] was 10% and 9%. For the same molecule, the “Population Membrane Permeable-Phenotype (%)” value [2] was 1% and 4%, the “Population Mitochondria Different-Phenotype (%)” value [2] was 82% and 70% and the “Population Mitotic Cells (%)” value [2] was 23% and 29%. The “Population Normal (%)” value [2] was 89% and 90%, the “Population Pyknosed Nuclei (%)” value [2] was 15% and 12% and the “Population Tubulin-Different-Phenotype (%)” value [2] was 85% and 82%. The “Total Cell Count” value [2] was 395 and 352, the “Population Apoptotic (%)” value [3] was 52% and 56% and the “Population Fragmented Nuclei (%)” value [3] was 5%. The “Population Healthy Nuclei (%)” value [3] was 86% and 83%, the “Population Hoechst High Intensity Objects (%)” value [3] was 6% and 9% and the “Population Membrane Permeable-Phenotype (%)” value [3] was 4%. The “Population Mitochondria Different-Phenotype (%)” value [3] was 19% and 22%, the “Population Mitotic Cells (%)” value [3] was 47% and 43% and the “Population Normal (%)” value [3] was 93% and 90%. For the same molecule, the “Population Pyknosed Nuclei (%)” value [3] was 7% and 10%, the “Population Tubulin-Different-Phenotype (%)” value [3] was 74% and 73% and the “Total Cell Count” value [3] was 766 and 588. For the same molecule, the “Population Apoptotic (%)” value [4] was 80% and 69%, the “Population Fragmented Nuclei (%)” value [4] was 2% and 5% and the “Population Healthy Nuclei (%)” value [4] was 76% and 75%. For the same molecule, the “Population Hoechst High Intensity Objects (%)” value [4] was 10% and 15%, the “Population Membrane Permeable-Phenotype (%)” value [4] was 1% and 2% and the “Population Mitochondria Different-Phenotype (%)” value [4] was 88% and 86%. For the same molecule, the “Population Mitotic Cells (%)” value [4] was 19% and 30%, the “Population Normal (%)” value [4] was 89% and 84% and the “Population Pyknosed Nuclei (%)” value [4] was 20% and 19%. For the same molecule, the “Population Tubulin-Different-Phenotype (%)” value [4] was 78% and 75%, the “Total Cell Count” value [4] was 417 and 393 and the “Population Apoptotic (%)” value [5] was 18% and 44%. For the same molecule, the “Population Fragmented Nuclei (%)” value [5] was 10% and 8%, the “Population Healthy Nuclei (%)” value [5] was 84% and 85% and the “Population Hoechst High Intensity Objects (%)” value [5] was 8% and 9%. For the same molecule, the “Population Membrane Permeable-Phenotype (%)” value [5] was 6% and 3%, the “Population Mitochondria Different-Phenotype (%)” value [5] was 5% and 4% and the “Population Mitotic Cells (%)” value [5] was 81% and 55%. The “Population Normal (%)” value [5] was 91% and 90%, the “Population Pyknosed Nuclei (%)” value [5] was 4% and 6% and the “Population Tubulin-Different-Phenotype (%)” value [5] was 44% and 41%. The “Total Cell Count” value [5] was 1592 and 1105, the “Population Apoptotic (%)” value [6] was 88% and 78% and the “Population Fragmented Nuclei (%)” value [6] was 6% and 9%. The “Population Healthy Nuclei (%)” value [6] was 81% and 80%, the “Population Hoechst High Intensity Objects (%)” value [6] was 14% and 17% and the “Population Membrane Permeable-Phenotype (%)” value [6] was 2% and 3%. For the same molecule, the “Population Mitochondria Different-Phenotype (%)” value [6] was 78% and 79%, the “Population Mitotic Cells (%)” value [6] was 12% and 21% and the “Population Normal (%)” value [6] was 85% and 82%. For the same molecule, the “Population Pyknosed Nuclei (%)” value [6] was 11% and 10%, the “Population Tubulin-Different-Phenotype (%)” value [6] was 84% and 87% and the “Total Cell Count” value [6] was 498 and 427.

With COc1cc(N(C)c2ccnc3ccc(C(F)(F)F)cc23)cc(OC)c1OC the “Population Apoptotic (%)” value [1] was 58% and 48%, the “Population Fragmented Nuclei (%)” value [1] was 5% and 4% and the “Population Healthy Nuclei (%)” value [1] was 81% and 79%. The “Population Hoechst High Intensity Objects (%)” value [1] was 7% and 6%, the “Population Membrane Permeable-Phenotype (%)” value [1] was 2% and 5% and the “Population Mitochondria Different-Phenotype (%)” value [1] was 13% and 17%. The “Population Mitotic Cells (%)” value [1] was 41% and 51%, the “Population Normal (%)” value [1] was 92% and 93% and the “Population Pyknosed Nuclei (%)” value [1] was 12% and 16%. For the same molecule, the “Population Tubulin-Different-Phenotype (%)” value [1] was 50% and 48%, the “Total Cell Count” value [1] was 523 and 568 and the “Population Apoptotic (%)” value [2] was 42% and 52%. The “Population Fragmented Nuclei (%)” value [2] was 3% and 2%, the “Population Healthy Nuclei (%)” value [2] was 82% and 80% and the “Population Hoechst High Intensity Objects (%)” value [2] was 5%. The “Population Membrane Permeable-Phenotype (%)” value [2] was 5% and 3%, the “Population Mitochondria Different-Phenotype (%)” value [2] was 34% and 29% and the “Population Mitotic Cells (%)” value [2] was 57% and 47%. The “Population Normal (%)” value [2] was 94%, the “Population Pyknosed Nuclei (%)” value [2] was 14% and 17% and the “Population Tubulin-Different-Phenotype (%)” value [2] was 79% and 82%. The “Total Cell Count” value [2] was 570 and 542, the “Population Apoptotic (%)” value [3] was 54% and 36% and the “Population Fragmented Nuclei (%)” value [3] was 5% and 6%. For the same molecule, the “Population Healthy Nuclei (%)” value [3] was 83% and 85%, the “Population Hoechst High Intensity Objects (%)” value [3] was 7% and 6% and the “Population Membrane Permeable-Phenotype (%)” value [3] was 3% and 5%. For the same molecule, the “Population Mitochondria Different-Phenotype (%)” value [3] was 6% and 4%, the “Population Mitotic Cells (%)” value [3] was 45% and 63% and the “Population Normal (%)” value [3] was 92% and 93%. The “Population Pyknosed Nuclei (%)” value [3] was 10% and 8%, the “Population Tubulin-Different-Phenotype (%)” value [3] was 33% and 26% and the “Total Cell Count” value [3] was 845 and 846. The “Population Apoptotic (%)” value [4] was 46% and 53%, the “Population Fragmented Nuclei (%)” value [4] was 3% and 4% and the “Population Healthy Nuclei (%)” value [4] was 84% and 83%. For the same molecule, the “Population Hoechst High Intensity Objects (%)” value [4] was 5%, the “Population Membrane Permeable-Phenotype (%)” value [4] was 3% and 1% and the “Population Mitochondria Different-Phenotype (%)” value [4] was 31% and 20%. For the same molecule, the “Population Mitotic Cells (%)” value [4] was 53% and 46%, the “Population Normal (%)” value [4] was 94% and the “Population Pyknosed Nuclei (%)” value [4] was 11% and 12%. For the same molecule, the “Population Tubulin-Different-Phenotype (%)” value [4] was 69% and 64%, the “Total Cell Count” value [4] was 762 and 740 and the “Population Apoptotic (%)” value [5] was 16% and 24%. For the same molecule, the “Population Fragmented Nuclei (%)” value [5] was 12% and 11%, the “Population Healthy Nuclei (%)” value [5] was 83% and 84% and the “Population Hoechst High Intensity Objects (%)” value [5] was 7%. For the same molecule, the “Population Membrane Permeable-Phenotype (%)” value [5] was 5% and 4%, the “Population Mitochondria Different-Phenotype (%)” value [5] was 0% and the “Population Mitotic Cells (%)” value [5] was 83% and 75%. The “Population Normal (%)” value [5] was 92%, the “Population Pyknosed Nuclei (%)” value [5] was 3% and the “Population Tubulin-Different-Phenotype (%)” value [5] was 12% and 11%. The “Total Cell Count” value [5] was 2086 and 2004, the “Population Apoptotic (%)” value [6] was 26% and 38% and the “Population Fragmented Nuclei (%)” value [6] was 9% and 7%. For the same molecule, the “Population Healthy Nuclei (%)” value [6] was 85% and 86%, the “Population Hoechst High Intensity Objects (%)” value [6] was 7% and 8% and the “Population Membrane Permeable-Phenotype (%)” value [6] was 3% and 1%. For the same molecule, the “Population Mitochondria Different-Phenotype (%)” value [6] was 9%, the “Population Mitotic Cells (%)” value [6] was 73% and 61% and the “Population Normal (%)” value [6] was 92% and 91%. For the same molecule, the “Population Pyknosed Nuclei (%)” value [6] was 5%, the “Population Tubulin-Different-Phenotype (%)” value [6] was 48% and 46% and the “Total Cell Count” value [6] was 1391 and 1324.

For CS(=O)(=O)c1ccc(C(=O)Nc2ccc(F)c(COc3ccc(Br)cc3CNCCO)c2)c(Cl)c1.O=CO, the “Population Apoptotic (%)” value [1] was 55% and 59%, the “Population Healthy Nuclei (%)” value [1] was 78% and 76% and the “Population Mitotic Cells (%)” value [1] was 44% and 40%. The “Total Cell Count” value [1] was 571 and 534, the “Population Apoptotic (%)” value [2] was 71% and 70% and the “Population Healthy Nuclei (%)” value [2] was 84% and 78%. For the same molecule, the “Population Mitotic Cells (%)” value [2] was 28% and 30%, the “Total Cell Count” value [2] was 446 and 461 and the “Population Apoptotic (%)” value [3] was 57% and 61%. For the same molecule, the “Population Healthy Nuclei (%)” value [3] was 79% and 77%, the “Population Mitotic Cells (%)” value [3] was 42% and 38% and the “Total Cell Count” value [3] was 845 and 808. For the same molecule, the “Population Apoptotic (%)” value [4] was 72% and 81%, the “Population Healthy Nuclei (%)” value [4] was 75% and the “Population Mitotic Cells (%)” value [4] was 28% and 18%. The “Total Cell Count” value [4] was 456, the “Population Apoptotic (%)” value [5] was 30% and 39% and the “Population Healthy Nuclei (%)” value [5] was 79% and 83%. For the same molecule, the “Population Mitotic Cells (%)” value [5] was 69% and 60%, the “Total Cell Count” value [5] was 2082 and 1679 and the “Population Apoptotic (%)” value [6] was 82% and 80%. For the same molecule, the “Population Healthy Nuclei (%)” value [6] was 75%, the “Population Mitotic Cells (%)” value [6] was 17% and 19% and the “Total Cell Count” value [6] was 675 and 612.

In the case of CS(=O)(=O)c1ccc(C(=O)Nc2cccc(COc3cc(F)c(Br)cc3CN3CC[C@H](O)C3)c2)c(Cl)c1.O=CO, the “Population Apoptotic (%)” value [1] is reported as 58% and 54%, the “Population Pyknosed Nuclei (%)” value [1] is reported as 13% and 21% and the “Total Cell Count” value [1] is reported as 586 and 531. The “Population Apoptotic (%)” value [2] was 57% and 73%, the “Population Mitotic Cells (%)” value [2] was 42% and the “Population Pyknosed Nuclei (%)” value [2] was 11% and 17%. The “Total Cell Count” value [2] was 505 and 443, the “Population Apoptotic (%)” value [3] was 53% and 54% and the “Population Mitotic Cells (%)” value [3] was 46%. For the same molecule, the “Population Pyknosed Nuclei (%)” value [3] was 11% and 10%, the “Total Cell Count” value [3] was 800 and 910 and the “Population Apoptotic (%)” value [4] was 65% and 73%. The “Population Mitotic Cells (%)” value [4] was 34%, the “Population Pyknosed Nuclei (%)” value [4] was 16% and 13% and the “Total Cell Count” value [4] was 426 and 549. For the same molecule, the “Population Apoptotic (%)” value [5] was 18% and 28%, the “Population Mitotic Cells (%)” value [5] was 81% and 71% and the “Population Pyknosed Nuclei (%)” value [5] was 3% and 4%. For the same molecule, the “Total Cell Count” value [5] was 2227 and 1546, the “Population Apoptotic (%)” value [6] was 61% and 60% and the “Population Mitotic Cells (%)” value [6] was 38% and 39%. The “Population Pyknosed Nuclei (%)” value [6] was 10% and 8% and the “Total Cell Count” value [6] was 595 and 738.
